Where two headings read alike, the source gives them in different places. Marks after values point to notes of the source that are not given here.
Assays:
[1] = adults; cited from earlier work
[2] = Safety and tolerability, on-treatment adverse events, study 1; assay type: in vivo, human; conditions: for Abdominal pain / Accidental injury / Fever / Headache / Otitis media / Upper respiratory infection: on-treatment AE; for Abdominal pain / Accidental injury / Fever / Headache / Otitis media / Upper respiratory infection / Any AE: patients (percent); for Any AE: on-treatment
Summary of the method: (§1)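 Patients randomized 1:1 to 20 or 40 mg delayed-release tablet once daily: about 28 days in study 1, at least 5 consecutive doses in study 2. On-treatment AEs were those occurring during dosing or within 48 h of the last dose. Vital signs were taken 2 h predose and 2, 8 and 12 h postdose on day 1. Physical exam and labs were done on the multiple-dose PK day. Telephone AE follow-up came 14 days after completion.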

[3] = Single-dose pharmacokinetics of pantoprazole delayed-release tablet, study 1; assay type: in vivo, human; conditions: for AUC / CL/F / Cmax / Tmax / Vd/F / half-life: human, plasma, po; for tlag: study 1, 6-11 y, median (range)
[4] = neonates; cited from earlier work
[5] = Single-dose pharmacokinetics of pantoprazole delayed-release tablet, study 2; assay type: in vivo, human; conditions: for AUC / CL/F / Cmax / Tmax / Vd/F / half-life: human, plasma, po; for tlag: study 2, 12-16 y, median (range)
[6] = Safety and tolerability, on-treatment adverse events, study 2; assay type: in vivo, human; conditions: for Abdominal pain / Accidental injury / Fever / Headache / Otitis media: on-treatment AE; for Abdominal pain / Accidental injury / Fever / Headache / Otitis media / Any AE: patients (percent); for Any AE: on-treatment
Summary of the method: as §1

[7] = study 1, 20 mg once daily (n = 11)
[8] = study 1, 40 mg once daily (n = 13)
[9] = study 1, 20 or 40 mg once daily
[10] = study 1, total of both doses (n = 24)
[11] = study 2, 20 mg once daily (n = 11)
[12] = study 2, 40 mg once daily (n = 11)
[13] = study 2, 20 or 40 mg once daily
[14] = study 2, total of both doses (n = 22)

## COc1ccnc(C[S+]([O-])c2nc3ccc(OC(F)F)cc3[nH]2)c1OC (centres unmarked) [pantoprazole]
[1]
  accumulation on repeated once-daily dosing: does not result in accumulation
  half-life: approximately 1 hour
[2]; [7]
  Abdominal pain: 3 (27.3)
  Accidental injury: 1 (9.1)
  Fever: 1 (9.1)
  Headache: 1 (9.1)
  Otitis media: 2 (18.2)
  Upper respiratory infection: 2 (18.2)
  Any AE: 9 (81.8)
[2]; [8]
  Abdominal pain: 1 (7.7)
  Accidental injury: 1 (7.7)
  Fever: 1 (7.7)
  Headache: 2 (15.4)
  Otitis media: 0
  Upper respiratory infection: 0
  Any AE: 7 (53.8)
[2]; [9]
  ECG, QTc changes: no abnormal QTc changes
  serious AEs: no serious AEs
  severity of all AEs: mild or moderate
[2]; [10]
  Abdominal pain: 4 (16.7)
  Accidental injury: 2 (8.3)
  Fever: 2 (8.3)
  Headache: 3 (12.5)
  Otitis media: 2 (8.3)
  Upper respiratory infection: 2 (8.3)
  Any AE: 16 (66.7)
[3]; 20 mg
  AUC: 2500 ± 2100 ng·h/mL
  CL/F: 6.83 mL/min/kg
  Cmax: 1600 ± 1200 ng/mL
  Tmax: 2 h
  Vd/F: 0.43 ± 0.3 L/kg
  half-life: 0.8 ± 0.2 h
[3]; 40 mg
  AUC: 3800 ± 1800 ng·h/mL
  CL/F: 6.67 mL/min/kg
  Cmax: 2100 ± 1300 ng/mL
  Tmax: 2 h
  Vd/F: 0.4 ± 0.27 L/kg
  half-life: 0.7 ± 0.2 h
[3]; single oral 20 mg tablet, n = 10
  tlag: 1.0 (0.5, 2.0) h
[3]; single oral 40 mg tablet, n = 12
  tlag: 0.8 (0, 1.0) ^b h
[3]; study 1, all patients, 20 or 40 mg, lower limit of quantitation 10 ng/mL
  concentration of pantoprazole at 12 hours after the first dose: below the lower limit of quantitation
[4]
  mean CL/F: 3.67 mL/min/kg
[5]; 20 mg
  AUC: 1300 ± 600 ng·h/mL
  CL/F: 4.67 mL/min/kg
  Cmax: 900 ± 500 ng/mL
  Tmax: 1.5 h
  Vd/F: 0.32 ± 0.22 L/kg
  half-life: 0.8 ± 0.3 h
[5]; 40 mg
  AUC: 4300 ± 3100 ng·h/mL
  CL/F: 3 mL/min/kg
  Cmax: 2200 ± 1400 ng/mL
  Tmax: 2 h
  Vd/F: 0.21 ± 0.06 L/kg
  half-life: 0.9 ± 0.3 h
[5]; single oral 20 mg tablet, n = 9
  tlag: 1.0 (0, 2.5) ^c h
[5]; single oral 40 mg tablet, n = 11
  tlag: 1.0 (0, 8) h
[6]; [11]
  Abdominal pain: 0
  Accidental injury: 0
  Fever: 0
  Headache: 0
  Otitis media: 0
  Any AE: 2 (18.2)
[6]; [12]
  Abdominal pain: 2 (18.2)
  Accidental injury: 0
  Fever: 1 (9.1)
  Headache: 1 (9.1)
  Otitis media: 0
  Any AE: 4 (36.4)
[6]; [13]
  ECG, QTc changes: no abnormal QTc changes
  serious AEs: no serious AEs
  severity of all AEs: mild or moderate
[6]; [14]
  Abdominal pain: 2 (9.1)
  Accidental injury: 0
  Fever: 1 (4.5)
  Headache: 1 (4.5)
  Otitis media: 0
  Any AE: 6 (27.3)

From PMC3190583 (Journal of clinical pharmacology, 2010)
